# ChEMBL document CHEMBL1123760, “Synthesis and oral antifungal activity of novel azolylpropanolones and related compounds” (1987)
# What was measured:
# Assay type in all cases: functional
# [1] = system: Aspergillus fumigatus; assay: In vitro antifungal activity against Aspergillus fumigatus
# Outline: (§1)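 Broth microdilution MIC in Sabouraud's glucose broth; final inocula 1 × 10^5 cells/mL (yeast) or 1 × 10^5 conidia/mL (mold and dermatophyte).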
# [2] = system: Candida albicans; assay: In vitro antifungal activity against Candida albicans; outline: as §1
# [3] = system: Candida albicans; assay: Minimum effective concentration for inhibition of pseudomycelium formation in Candida albicans; conditions: for minimal effective concentration: Candida albicans, read-out: MEC
# Outline: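 C. albicans KE-2 (clinical isolate) at a final 1 × 10^6 yeast cells/mL in EMEM with 20% calf serum; compounds diluted by the same microtiter system as for MICs. After incubation, wells were Giemsa-stained (5% in phosphate buffer) and read by microscope. MEC is the lowest concentration preventing typical pseudomycelium formation.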
# [4] = system: Trichophyton benhamiae; assay: In vitro antifungal activity against Trichophyton asteroides; outline: as §1
# [5] = Aspergillus fumigatus, read-out: MIC
# [6] = Candida albicans, read-out: MIC
# [7] = Trichophyton benhamiae, read-out: MIC
Structure (SMILES),"MIC [1, 5] [µg/mL]","MIC [2, 6] [µg/mL]","MIC [4, 7] [µg/mL]",MIC [4] [µg/mL],MIC [1] [µg/mL],MIC [2] [µg/mL],minimal effective concentration [3] [µg/mL],MEC [3] [µg/mL]
OC(Cc1ccc(Cl)cc1)(c1ccccc1)C(O)(Cn1cncn1)c1ccc(Cl)cc1Cl (centres undefined),> 100,> 100,50,–,–,–,20,–
OC(c1ccc(Cl)cc1)C(O)(Cn1cncn1)c1ccc(Cl)cc1 (stereo in doubt; 89),> 100,50,–,12.5,–,–,–,20
Fc1ccc([C@H]2OC(=S)O[C@]2(Cn2cncn2)c2ccc(Cl)cc2Cl)cc1,> 100,100,3.1,–,–,–,10,–
O=C1O[C@H](c2ccccc2)[C@@](Cn2cncn2)(c2ccccc2Cl)O1,> 100,> 100,6.3,–,–,–,0.31,–
CCC[C@H]1OC(=O)O[C@]1(Cn1cncn1)c1ccc(Cl)cc1,> 100,> 100,1.6,–,–,–,0.31,–
O=S1O[C@H](c2ccc(Cl)cc2)[C@](Cn2cncn2)(c2ccc(Cl)cc2Cl)O1 (some centres undefined),> 100,> 100,0.1,–,–,–,0.02,–
OC(c1ccc(Cl)cc1)C(O)(Cn1cncn1)c1ccc(Cl)cc1Cl (stereo in doubt; 109),–,–,–,12.5,>100,100,–,20
CC(C)[C@H]1OS(=O)O[C@@]1(Cn1cncn1)c1ccc(Cl)cc1 (some centres undefined),> 100,> 100,0.4,–,–,–,0.16,–
CC(C)CC(O)(Cn1cncn1)C(=O)c1ccc(Cl)cc1 (centres undefined),> 100,> 100,0.8,–,–,–,0.31,–
OC(Cc1ccc(Cl)cc1)(c1ccc(F)cc1)C(O)(Cn1cncn1)c1ccc(Cl)cc1 (centres undefined),> 100,> 100,> 100,–,–,–,20,–
CC(C)C(O)C(O)(Cn1cncn1)c1ccc(Cl)cc1 (stereo in doubt; 100),> 100,> 100,–,0.8,–,–,–,0.16
O=C1O[C@H](c2ccc(F)cc2)[C@@](Cn2cncn2)(c2ccc(F)cc2)O1,> 100,> 100,3.1,–,–,–,2.5,–
O=C1O[C@H](c2ccc(Cl)cc2)[C@@](Cn2cncn2)(c2ccc(Cl)cc2Cl)O1 (stereo in doubt; 115),> 100,> 100,0.2,–,–,–,0.04,–
O=C(c1ccc(F)cc1)C(O)(Cn1cncn1)c1ccc(Cl)cc1 (centres undefined),> 100,100,0.8,–,–,–,1.25,–
O=C1O[C@H](c2ccc(Cl)cc2)[C@@](Cn2cncn2)(c2ccc(Cl)cc2)O1,> 100,50,0.8,–,–,–,1.25,–
O=C(c1cccc(Cl)c1)C(O)(Cn1cncn1)c1cccc(Cl)c1 (centres undefined),> 100,> 100,3.13,–,–,–,> 20,–
Cc1ccc(C(O)C(O)(Cn2cncn2)c2ccc(C)cc2)cc1 (centres undefined),> 100,> 100,1.6,–,–,–,2.5,–
OC(Cn1cncn1)(c1ccc(Cl)cc1Cl)C(O)(c1ccc(F)cc1)c1cccs1 (centres undefined),> 100,> 100,0.8,–,–,–,5,–
CC(C)C(C)(O)C(O)(Cn1cncn1)c1ccccc1 (centres undefined),> 100,> 100,6.3,–,–,–,10,–

# Continued, in another order:
"MIC [1, 5] [µg/mL]","MIC [2, 6] [µg/mL]","MIC [4, 7] [µg/mL]",MIC [4] [µg/mL],MIC [1] [µg/mL],MIC [2] [µg/mL],Structure (SMILES),minimal effective concentration [3] [µg/mL],MEC [3] [µg/mL]
> 100,> 100,0.8,–,–,–,O=C(c1cccs1)C(O)(Cn1ccnc1)c1ccc(Cl)cc1 (centres undefined),5,–
50,100,0.1,–,–,–,CC(O)(c1ccc(Cl)cc1Cl)C(O)(Cn1cncn1)c1ccc(Cl)cc1 (centres undefined),1.25,–
100,> 100,0.4,–,–,–,CC(C)[C@H]1OCO[C@@]1(Cn1cncn1)c1ccc(Cl)cc1,0.04,–
> 100,> 100,0.4,–,–,–,O=C1O[C@H](c2ccc(Cl)cc2Cl)[C@@](Cn2cncn2)(c2ccccc2)O1,1.25,–
25,> 100,0.1,–,–,–,CC(O)(c1ccc(F)cc1)C(O)(Cn1cncn1)c1ccc(Cl)cc1Cl (stereo in doubt; 173),0.31,–
12.5,> 100,0.2,–,–,–,Clc1ccc([C@H]2OCO[C@]2(Cn2cncn2)c2ccccc2)c(Cl)c1,0.63,–
> 100,> 100,1.6,–,–,–,CCC(O)(Cn1cncn1)C(=O)c1ccc(Cl)cc1Cl (centres undefined),20,–
> 100,> 100,25,–,–,–,O=C(c1ccc(Cl)cc1Cl)C(O)(Cn1cnnc1)c1ccc(Cl)cc1Cl (centres undefined),> 20,–
> 100,50,0.39,–,–,–,O=C(c1ccc(Cl)cc1)C(O)(Cn1cncn1)c1ccc(Cl)cc1 (centres undefined),20,–
> 100,> 100,> 100,–,–,–,O=C(c1ccccn1)C(O)(Cn1cncn1)c1ccccn1 (centres undefined),> 20,–
> 100,> 100,0.1,–,–,–,O=C(c1ccc(Cl)cc1)C(O)(Cn1ccnc1)c1ccc(Cl)cc1 (centres undefined),20,–
> 100,> 100,1.6,–,–,–,O=C(c1ccc(Cl)cc1Cl)C(O)(Cc1ccccc1)Cn1cncn1 (centres undefined),5,–
100,> 100,0.2,–,–,–,CC(C)C(O)(Cn1cncn1)C(=O)c1ccc(Cl)cc1 (centres undefined),0.63,–
> 100,> 100,–,0.8,–,–,OC(c1ccc(F)cc1)C(O)(Cn1cncn1)c1ccc(Cl)cc1 (stereo in doubt; 103),–,0.31
> 100,> 100,0.8,–,–,–,O=C(c1ccc(Cl)cc1)C(O)(Cn1cncn1)c1ccccc1Cl (centres undefined),10,–
> 100,100,0.1,–,–,–,OC(c1ccc(Cl)cc1Cl)C(O)(Cn1cncn1)c1ccc(Cl)cc1 (centres undefined),0.31,–
50,100,0.2,–,–,–,O=C1O[C@H](c2ccc(F)cc2)[C@@](Cn2ccnc2)(c2ccc(Cl)cc2Cl)O1,0.16,–
0.2,50,0.1,–,–,–,Clc1ccc([C@H]2OCO[C@]2(Cn2cncn2)c2ccc(Cl)cc2Cl)cc1,0.02,–
25,> 100,0.1,–,–,–,CC(O)(c1ccc(Cl)cc1)C(O)(Cn1cncn1)c1ccc(Cl)cc1Cl (stereo in doubt; 175),–,0.31
50,100,0.1,–,–,–,CCCCC(O)(Cn1cncn1)C(=O)c1ccc(Cl)cc1Cl (centres undefined),0.31,–
20,100,0.1,–,–,–,O=C1O[C@H](c2ccccc2)[C@@](Cn2ccnc2)(c2ccc(Cl)cc2Cl)O1,0.16,–
12.5,> 100,0.1,–,–,–,CC(O)(c1ccccc1)C(O)(Cn1cncn1)c1ccc(Cl)cc1Cl (stereo in doubt; 166),0.04,–
